In ChEMBL document CHEMBL1127597, “Oxadiazoles as ester bioisosteric replacements in compounds related to disoxaril. Antirhinovirus activity” (1994):
Values after ≈ are worked out from the molar mass of the structure shown. Active and inactive are the calls of the source. No cut-off for these calls is given here.

test system: Human rhinovirus sp.; assay: In vitro concentration required to inhibit 80 percent of human rhinovirus 54 serotypes was determined by TCID50 assay; format: functional

Row | MIC80 | Structure (SMILES)
1 | 0.26 µM (≈ 0.0924 µg/mL) | CCCc1cc(CCCOc2c(C)cc(-c3noc(C)n3)cc2C)on1
2 | 0.3 µM (≈ 0.0982 µg/mL) | Cc1cc(CCCOc2c(C)cc(-c3noc(C)n3)cc2C)on1
3 | 0.3 µM (≈ 0.11 µg/mL) | Cc1cc(CCCOc2c(Cl)cc(-c3noc(C)n3)cc2Cl)on1
4 | 0.23 µM (≈ 0.0879 µg/mL) | CCc1cc(CCCOc2c(Cl)cc(-c3noc(C)n3)cc2Cl)on1
5 | 0.19 µM (≈ 0.0757 µg/mL) | COCc1cc(CCCOc2c(Cl)cc(-c3noc(C)n3)cc2Cl)on1
6 | 0.45 µM (≈ 0.161 µg/mL) | COCc1cc(CCCOc2c(C)cc(-c3noc(C)n3)cc2C)on1

test system: Human rhinovirus sp.; assay: In vitro concentration required to inhibit 80 percent of human rhinovirus 15 serotypes was determined by TCID50 assay; format: functional
Summary of the method: (§1)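 HeLa monolayers were infected with a virus dilution giving 80-100% CPE in 3 days without drug. Compound was serially diluted in 10 2-fold steps onto the infected cells and incubated 3 days at 33 °C in 2.5% CO2. Cells were fixed with 5% glutaraldehyde and stained with 0.25% crystal violet.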

Row | MIC80 | Structure (SMILES)
7 | 0.21 µM (≈ 0.0746 µg/mL) | CCCc1cc(CCCOc2c(C)cc(-c3noc(C)n3)cc2C)on1
8 | 0.73 µM (≈ 0.251 µg/mL) | Cc1nc(-c2cc(C)c(OCCCc3cc(CO)no3)c(C)c2)no1
9 | 3.2 µM (≈ 1.05 µg/mL) | CCc1cc(CCCOc2c(C)cc(-c3ncon3)cc2C)on1
10 | 3.6 µM (≈ 1.24 µg/mL) | Cc1cc(CCCOc2c(C)cc(-c3noc(CO)n3)cc2C)on1
11 | 0.32 µM (≈ 0.109 µg/mL) | CCc1nc(-c2cc(C)c(OCCCc3cc(C)no3)c(C)c2)no1
12 | 0.4 µM (≈ 0.142 µg/mL) | CCc1cc(CCCOc2c(C)cc(-c3noc(CC)n3)cc2C)on1
13 | 0.26 µM (≈ 0.0888 µg/mL) | CCc1cc(CCCOc2c(C)cc(-c3noc(C)n3)cc2C)on1
14 | 0.43 µM (≈ 0.154 µg/mL) | COCc1nc(-c2cc(C)c(OCCCc3cc(C)no3)c(C)c2)no1
15 | 0.79 µM (≈ 0.281 µg/mL) | CCCc1nc(-c2cc(C)c(OCCCc3cc(C)no3)c(C)c2)no1
16 | 0.21 µM (≈ 0.078 µg/mL) | CCc1nc(-c2cc(C)c(OCCCc3cc(COC)no3)c(C)c2)no1
17 | 0.19 µM (≈ 0.0706 µg/mL) | CCOCc1cc(CCCOc2c(C)cc(-c3noc(C)n3)cc2C)on1

Further lines, the compound ahead of its results:

Row | Structure (SMILES) | MIC80
18 | Cc1cc(CCCOc2c(C)cc(-c3nc(C)no3)cc2C)on1 | 0.73 µM (≈ 0.239 µg/mL)
19 | Cc1cc(CCCOc2c(C)cc(-c3noc(C)n3)cc2C)on1 | 0.26 µM (≈ 0.0851 µg/mL)
20 | Cc1cc(CCCOc2c(C)cc(-c3noc(C4CC4)n3)cc2C)on1 | 0.54 µM (≈ 0.191 µg/mL)
21 | Cc1cc(CCCOc2c(Cl)cc(-c3noc(C)n3)cc2Cl)on1 | 0.19 µM (≈ 0.07 µg/mL)
22 | Cc1nc(-c2cc(C)c(OCCCc3cc(C4CC4)no3)c(C)c2)no1 | 0.2 µM (≈ 0.0707 µg/mL)
23 | COc1nc(-c2cc(C)c(OCCCc3cc(C)no3)c(C)c2)no1 | 0.39 µM (≈ 0.134 µg/mL)
24 | CCc1cc(CCCOc2c(Cl)cc(-c3noc(C)n3)cc2Cl)on1 | 0.22 µM (≈ 0.0841 µg/mL)
25 | CCOc1nc(-c2cc(C)c(OCCCc3cc(C)no3)c(C)c2)no1 | 0.23 µM (≈ 0.0822 µg/mL)
26 | Cc1nc(-c2cc(C)c(OCCCc3cc(CCO)no3)c(C)c2)no1 | 1.5 µM (≈ 0.536 µg/mL)
27 | CNc1nc(-c2cc(C)c(OCCCc3cc(C)no3)c(C)c2)no1 | 0.95 µM (≈ 0.325 µg/mL)
28 | COCc1cc(CCCOc2c(Cl)cc(-c3noc(C)n3)cc2Cl)on1 | 0.18 µM (≈ 0.0717 µg/mL)
29 | Cc1nc(-c2cc(C)c(OCCCc3cc(C[S+](C)[O-])no3)c(C)c2)no1 (centres undefined) | 1 µM (≈ 0.389 µg/mL)
30 | Cc1cc(CCCCCOc2c(Cl)cc(C3=NCCO3)cc2Cl)on1 [WIN-54954] | 0.9 µM (≈ 0.345 µg/mL)
31 | Cc1cc(CCCOc2c(C)cc(-c3noc(C(C)C)n3)cc2C)on1 | 0.93 µM (≈ 0.331 µg/mL)
32 | Cc1nc(-c2cc(C)c(OCCCc3cc(CS(C)(=O)=O)no3)c(C)c2)no1 | 0.77 µM (≈ 0.312 µg/mL)
33 | CSCc1cc(CCCOc2c(C)cc(-c3noc(C)n3)cc2C)on1 | 0.32 µM (≈ 0.12 µg/mL)
34 | COCc1cc(CCCOc2c(C)cc(-c3noc(C)n3)cc2C)on1 | 0.22 µM (≈ 0.0786 µg/mL)
35 | Cc1cc(CCCOc2c(C)cc(-c3nnc(C)o3)cc2C)on1 | 3.7 µM (≈ 1.21 µg/mL)
36 | Cc1cc(CCCOc2c(C)cc(-c3noc(N(C)C)n3)cc2C)on1 | 0.8 µM (≈ 0.285 µg/mL)
37 | COCCc1cc(CCCOc2c(C)cc(-c3noc(C)n3)cc2C)on1 | 0.24 µM (≈ 0.0891 µg/mL)
38 | Cc1cc(CCCOc2c(C)cc(-c3nnn(C)n3)cc2C)on1 | 0.71 µM (≈ 0.232 µg/mL)

test system: Human rhinovirus sp.; assay: In vitro concentration required to inhibit 80 percent of human rhinovirus 15 serotypes was determined by TCID50 assay;c= inactive against majority of serotypes; format: functional, organism-based; summary of the method: as §1

Row | MIC80 | Structure (SMILES)
39 | inactive | Cc1cc(CCCOc2c(C)cc(-c3ncon3)cc2C)on1
40 | inactive | Cc1cc(CCCOc2c(C)cc(-c3noc(O)n3)cc2C)on1
41 | inactive | Cc1cc(CCCOc2c(C)cc(-c3noc(C(C)O)n3)cc2C)on1 (centres undefined)

test system: Human rhinovirus sp.; assay: In vitro concentration required to inhibit 80 percent of human rhinovirus 15 serotypes was determined by TCID50 assay;c inactive against majority of serotypes; format: functional, organism-based; summary of the method: as §1

Row | MIC80 | Structure (SMILES)
42 | inactive | Cc1cc(CCCOc2c(C)cc(-c3noc(N)n3)cc2C)on1
43 | inactive | CC(=O)Nc1nc(-c2cc(C)c(OCCCc3cc(C)no3)c(C)c2)no1
44 | inactive | Cc1cc(CCCOc2c(C)cc(-c3noc(S)n3)cc2C)on1
